Entries after “also recorded” stand apart in the source; their conditions may differ. Read-outs that look alike come from different tables or passages of the source.

Assay [1] relates to rat aortic rings. Kind of assay: Isolated rat aortic ring assay. To be noted: cumulative concentration-response. In outline: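 Thoracic aortic rings (2–3 mm) from Sprague–Dawley rats (~300 g) were held in oxygenated Krebs–Henseleit at 37°C under 1 g resting tension, with isometric force recorded. Test compound was added 20 min before 1 μM phenylephrine. At the contraction plateau, cumulative L-cys concentration–response curves were run. At least four rings, each from a different rat; mean ± SEM.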

Assay [2] deals with T1, human CBS (Homo sapiens, UniProt P35520).
T1 sequence (P35520 1-551): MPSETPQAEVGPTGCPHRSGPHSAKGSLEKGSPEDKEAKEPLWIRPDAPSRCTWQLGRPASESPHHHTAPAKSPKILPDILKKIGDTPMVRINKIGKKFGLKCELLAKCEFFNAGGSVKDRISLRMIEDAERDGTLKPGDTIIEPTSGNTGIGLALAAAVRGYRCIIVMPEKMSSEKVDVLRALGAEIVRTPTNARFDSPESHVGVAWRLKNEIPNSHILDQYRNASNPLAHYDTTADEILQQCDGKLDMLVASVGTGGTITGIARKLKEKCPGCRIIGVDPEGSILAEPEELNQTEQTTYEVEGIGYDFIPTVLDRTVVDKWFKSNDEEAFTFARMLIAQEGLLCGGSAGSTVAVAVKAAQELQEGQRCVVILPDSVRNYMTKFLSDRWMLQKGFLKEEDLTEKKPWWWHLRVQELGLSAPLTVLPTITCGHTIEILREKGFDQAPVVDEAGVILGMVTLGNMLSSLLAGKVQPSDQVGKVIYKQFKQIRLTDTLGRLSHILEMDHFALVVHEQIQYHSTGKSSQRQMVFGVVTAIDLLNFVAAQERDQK
Kind of assay: H2S production by purified recombinant GST-CBS. The format is biochemical. The procedure, abridged: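 Human CBS was expressed as an N-terminal GST fusion in E. coli BL21(DE3) Codon Plus (0.3 mM δ-ALA, 0.1 mM IPTG, overnight at 30°C) and purified by GSH affinity. Each 100 μL reaction held 5 μg enzyme, 0.01 mM PLP, 1 mM L-cys, 1 mM homocysteine and 50 mM sodium phosphate pH 8.2. Test compound went in 15 min before substrate, then 60 min at 37°C. Stopped with ZnAc/TCA; methylene blue A655 against H2S standard curve; n = 9.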

Assay [3] addresses human CSE (Homo sapiens, UniProt P32929). As to the kind of experiment: H2S production by purified recombinant GST-CSE. The format is biochemical. To be noted: for IC50: 10 μM PLP, 1 mM L-cys, inhibitor added 15 min before L-cys, 60 min, 37°C. The procedure, abridged: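 Human CSE was made as a GST fusion in E. coli BL21(DE3) Codon Plus (0.1 mM IPTG, overnight at 18°C) and GSH-affinity purified. Each 100 μL reaction held 5 μg enzyme, 0.01 mM PLP, 1 mM L-cys and 50 mM sodium phosphate pH 8.2. Test compound was preincubated 15 min before L-cys, then 60 min at 37°C. ZnAc then TCA; methylene blue absorbance at 655 nm read against H2S calibration; n = 9.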

human CSE, sequence (P32929 whole entry, the tested form may be a part): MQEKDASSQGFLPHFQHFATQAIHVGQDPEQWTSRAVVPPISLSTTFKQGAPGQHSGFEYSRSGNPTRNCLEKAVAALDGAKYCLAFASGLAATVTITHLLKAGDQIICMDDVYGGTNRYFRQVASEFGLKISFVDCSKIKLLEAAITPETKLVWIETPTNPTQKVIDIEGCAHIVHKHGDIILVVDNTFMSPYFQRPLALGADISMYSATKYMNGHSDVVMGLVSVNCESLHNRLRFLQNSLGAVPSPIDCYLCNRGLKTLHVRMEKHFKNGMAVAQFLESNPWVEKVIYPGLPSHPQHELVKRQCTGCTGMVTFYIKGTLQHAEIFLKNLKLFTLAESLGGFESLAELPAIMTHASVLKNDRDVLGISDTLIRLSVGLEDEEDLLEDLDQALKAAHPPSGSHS

For the compound `N[C@@H](CS)C(=O)O` [L-cys, L-cysteine], the “Relaxation of phenylephrine-contracted aortic rings” value in assay [1] is on record as “led to a concentration-dependent relaxation”.
As for `N[C@@H]1CON=C1O` [D-Cycloserine, D-cycloserine], the “CBS H2S production (% of control)” value was 94.2 ± 20.5 % of control in assay [2] (0.1 mM compound) and 80.6 ± 21.0 % of control in assay [2] (1 mM compound). Further, the “CSE H2S production (% of control)” value in assay [3] (0.1 mM compound) is 83.3 ± 19.2 % of control; in assay [3] (1 mM compound), 73.3 ± 18.6 % of control. Further, in assay [3] (1 mM), the “Effect on CSE activity” value is given as “showed a tendency to reduce CSE activity”.
As usually defined, the IC50 is the concentration needed to halve the response being measured. `N[C@H](C(=O)O)C(F)(F)F` [Trifluoroalanine, trifluoroalanine]: the “Potency on CBS relative to HA” value in assay [2] is “fourfold”. The “Selectivity for CBS (fold lower IC50 for CBS versus CSE)” value in assay [2] (IC50 CSE / IC50 CBS) was “fourfold”. Also, the IC50 in assay [3] (read-out: CSE, IC50, 5 μg CSE) turned out to be 289 ± 7 µM.
For the compound `C#CCOc1ccc(N)cc1C(=O)NCCCC` [Parsalmide], the “CBS H2S production (% of control)” value in assay [2] (0.1 mM compound) was 88.4 ± 7.4 % of control; in assay [2] (1 mM compound), 93.8 ± 9.9 % of control. Besides, in assay [2] (0.1 and 1 mM (Table 2)), the “Effect on CBS activity” value is reported as “failed to significantly reduce CSE or CBS activity”. The figures for the “CSE H2S production (% of control)” value in assay [3] (0.1 mM compound) and in assay [3] (1 mM compound) were 86.7 ± 17.8 % of control and 76.7 ± 11.3 % of control, respectively. Also, the “Effect on CSE activity” value in assay [3] (0.1 and 1 mM (Table 2)) is on record as “failed to significantly reduce CSE or CBS activity”.
For the compound `C#CCN(C)Cc1ccccc1` [Pargyline, pargyline], the entries for the “CBS H2S production (% of control)” value in assay [2] (0.1 mM compound) and in assay [2] (1 mM compound) were 74.0 ± 12.8 % of control and 90.1 ± 14.3 % of control, respectively. Also, in assay [2] (0.1 and 1 mM (Table 2)), the “Effect on CBS activity” value is listed as “failed to significantly reduce CSE or CBS activity”. The entries for the “CSE H2S production (% of control)” value in assay [3] (0.1 mM compound) and in assay [3] (1 mM compound) were 96.7 ± 7.1 % of control and 81.7 ± 12.5 % of control, respectively. Further, in assay [3] (0.1 and 1 mM (Table 2)), the “Effect on CSE activity” value is listed as “failed to significantly reduce CSE or CBS activity”.
For `NCCO/C=C/[C@H](N)C(=O)O` [AVG, aminoethoxyvinylglycine], the “Effect on CBS activity” value in assay [2] (up to 1 mM) is “Neither PAG nor AVG had any effect on CBS activity; also recorded: failed to reduce CBS activity”. Besides, the IC50 in assay [3] (CSE, IC50, 5 μg CSE) is 1 ± 0.1 µM.
With `C[Se]C[C@H](N)C(=O)O` [Methylseleno-cysteine, methylselenocysteine], the “CBS H2S production (% of control)” value was 95.5 ± 2.1 % of control in assay [2] (0.1 mM compound) and 79.2 ± 5.1 % of control in assay [2] (1 mM compound). Besides, the “Effect on CBS activity” value in assay [2] (0.1 and 1 mM (Table 2)) is reported as “did not inhibit the activity of neither CBS nor CSE”. Also, the “CSE H2S production (% of control)” value in assay [3] (0.1 mM compound) is 85.5 ± 4.4 % of control; in assay [3] (1 mM compound) it was 79.7 ± 4.3 % of control. In addition, the “Effect on CSE activity” value in assay [3] (0.1 and 1 mM (Table 2)) is on record as “did not inhibit the activity of neither CBS nor CSE”.
`NNC(=O)c1ccncc1` [Isoniazid, isoniazid]: the “CBS H2S production (% of control)” value is reported as 86.4 ± 9.4 % of control in assay [2] (0.1 mM compound) and 88.4 ± 2.1 % of control in assay [2] (1 mM compound). In assay [3] (0.1 mM compound), the “CSE H2S production (% of control)” value is listed as 93.3 ± 23.0 % of control. Also, in assay [3] (1 mM), the “Effect on CSE activity” value is reported as “showed a tendency to reduce CSE activity”.
With `N[C@H](CS)C(=O)O` [D-cysteine], the “Relaxation of phenylephrine-contracted aortic rings” value in assay [1] is listed as “but not D-cysteine, led to a concentration-dependent relaxation”.
Turning to `CCN(CC)/[N+]([O-])=N/O.CCNCC` [DEA/NO, diethylamine NONOate], the “Effect on CBS activity” value in assay [2] (NO donor, up to 250 μM) is given as “did not affect CBS activity; also recorded: CBS was resistant”. Moreover, the “Inhibition of CSE activity” value in assay [3] (5 μM) was “did not inhibit CSE activity”. In assay [3] (250 μM), the “Maximal inhibition of CSE activity” value came out at 75%. The “Effect on CSE activity” value in assay [3] (NO donor, concentration-response) is recorded as “concentration dependently attenuated CSE activity”.
In the case of `NO` [HA, hydroxylamine], the “Inhibition of CBS” value in assay [2] (100 μM) is on record as “approximately 30%”. The figures for the “Inhibition of CSE activity” value in assay [3] (5 μM) and in assay [3] (50 μM) were “approximately 60%” and “abolished CSE activity”, respectively. In addition, the “Selectivity towards CSE versus CBS” value in assay [3] (IC50 CBS / IC50 CSE) came out at 60 fold. Besides, the IC50 in assay [3] (read-out: CSE, IC50, 5 μg CSE) came out at 4.83 ± 0.31 µM.

Values taken from article PMC3687671 (British Journal of Pharmacology, 2013).
